Screening results from PubChem BioAssay.
In the library only some 4.4% were active in any assay of this set; here they are far more common.
GRIN3A LBD mod = binders of NR3A ligand-binding domain, primary screen, biophysical, differential scanning fluorimetry, uHTS; Glutamate receptor ionotropic, NMDA 3A (GRIN3A) ligand-binding domain; NR3A LBD differential scanning fluorimetry, Tm shift; 0% = protein alone, 100% = glycine-bound protein; Tm shift relative to glycine control, % at 25 µM; 340,000 compounds, 2.5% hits; AID 1259313, 2017;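 active means melting temperature shift of at least 10% of the positive control shift, at one fixed dose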
EBI2 block = EBI2 receptor antagonists, beta-arrestin recruitment, primary screen, cell-based, luminescence, 7a,25-OHC stimulation, uHTS; G-protein coupled receptor 183 (Homo sapiens), P32249; 7a,25-OHC stimulated; inhibition, % at 5 µM; 360,000 compounds, 0.81% hits; AID 651636, 2012; in the data active means inhibition above about 38%;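 further: enzyme fragment complementation signal reports receptor beta-arrestin coupling in cells; 0% = agonist plus DMSO wells and 100% = wells without agonist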
Target sequence (P32249 whole entry, looked up, the tested form may be a part): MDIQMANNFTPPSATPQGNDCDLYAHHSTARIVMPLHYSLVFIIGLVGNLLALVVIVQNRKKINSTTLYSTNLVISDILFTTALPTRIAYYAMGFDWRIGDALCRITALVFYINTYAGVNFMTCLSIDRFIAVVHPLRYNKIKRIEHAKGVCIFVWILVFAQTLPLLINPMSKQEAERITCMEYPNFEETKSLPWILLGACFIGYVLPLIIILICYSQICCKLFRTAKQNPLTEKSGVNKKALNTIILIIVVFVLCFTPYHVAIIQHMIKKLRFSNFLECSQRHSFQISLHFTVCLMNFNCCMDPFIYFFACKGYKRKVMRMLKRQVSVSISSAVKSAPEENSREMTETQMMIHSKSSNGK
MPTP inh = mitochondrial permeability transition pore inhibitors, primary screen, biochemical, isolated mouse mitochondria, absorbance. Ca2+ swelling absorbance, 30 min. inhibition, % at 10 µM. 360,000 compounds, 1.4% hits;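 active means inhibition of 50% or more, scaled per plate between neutral and stimulator controls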;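 further: 0% = DMSO wells given calcium and 100% = 1 mM EGTA wells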
SENP1 inh = human SENP1 catalytic domain inhibitors, primary screen, biochemical, FRET, uHTS; recombinant SENP1 catalytic domain, CyPet-SUMO1-YPet FRET cleavage; inhibition, % at 10 µM; 360,000 compounds, 0.21% hits; AID 624204, 2012;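 active means inhibition at least 30% at 10 µM, raw YFP signal under a set limit, fluorescence ratio 0.5 to 1.5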;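 further: 0% = enzyme with DMSO and 100% = no enzyme wells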
Target sequence (Q9P0U3 419-644 limits assumed): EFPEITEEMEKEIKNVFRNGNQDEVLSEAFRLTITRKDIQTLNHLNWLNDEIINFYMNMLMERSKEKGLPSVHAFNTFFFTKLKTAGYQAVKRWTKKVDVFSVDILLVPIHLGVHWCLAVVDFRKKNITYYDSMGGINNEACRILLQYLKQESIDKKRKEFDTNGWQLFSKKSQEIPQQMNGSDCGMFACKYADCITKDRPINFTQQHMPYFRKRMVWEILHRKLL
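system = hSENP1 catalytic domain, recombinant | reagent = SFCypet-SUMO1-SFYpet substrate at 25 nM | doses = one dose per compound, 10 µM, 0.5% DMSO | incubation = enzyme reaction for 50 min at room temperature, dark | measured by = FRET, CFP and YFP emission | controls = no-enzyme low, enzyme-DMSO high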
An asterisk follows results filed as active.

For N#Cc1ccccc1NC(=O)c1ccccc1OCC(=O)Nc1ccc2c(c1)oc1ccccc12 the results were GRIN3A LBD mod 23*, EBI2 block 10, MPTP inh 8 and SENP1 inh 0.
`COc1cc(/C=C/C(=O)N2C(=O)c3cccc(N)c3C2=O)cc(OC)c1OC` gave GRIN3A LBD mod 1, EBI2 block 10, MPTP inh 2 and SENP1 inh -26.
Screening O=C(N/N=C/c1ccc(Br)s1)c1c[nH]c2ccccc12 returned GRIN3A LBD mod 25*, EBI2 block 8, MPTP inh 2 and SENP1 inh -2.
Screening C/C(=N\N1CCN(C2c3ccccc3-c3ccccc32)CC1)c1ccncc1 returned GRIN3A LBD mod 15*, EBI2 block 21, MPTP inh 1 and SENP1 inh 1.
CCN(CC)CCNc1ccc(C)c2sc3ccc(O)cc3c(=O)c12 was read as GRIN3A LBD mod 2, EBI2 block 0, MPTP inh 5 and SENP1 inh 39*.
For O=C(c1ccccc1)c1c[nH]c(C(=O)C(Cl)(Cl)Cl)c1 the results were GRIN3A LBD mod 2, EBI2 block 1, MPTP inh 1 and SENP1 inh 0.
For COc1ccc(/C=N/NC(=O)c2ccncc2)c(OC)c1 the results were GRIN3A LBD mod 20*, EBI2 block 5, MPTP inh -1 and SENP1 inh 1.
CCCCn1nnnc1C1(C)CCC(=O)N1Cc1cc(OC)ccc1OC (stereo not drawn) was read as EBI2 block 7, MPTP inh -2 and SENP1 inh 0.
COc1ccc(NS(=O)(=O)c2cc([N+](=O)[O-])ccc2N/N=C\c2c(C)[nH]c3ccccc23)cc1 was read as GRIN3A LBD mod 28*, EBI2 block 20, MPTP inh 2 and SENP1 inh 12.
`COc1cccc(/C=N/Nc2nn3cnnc3c3ccccc23)c1O` gave GRIN3A LBD mod 0, EBI2 block 10, MPTP inh 2 and SENP1 inh 55*.
CCCN(CC(=O)Nc1ccccc1OC)C(=O)CSc1nc(C)cc(C)n1 was read as GRIN3A LBD mod 1, EBI2 block -5, MPTP inh 0 and SENP1 inh 3.
`CC(C)(C)c1ccc(C(=O)Nc2ccc(S(=O)(=O)Nc3cnc4ccccc4n3)cc2)cc1` gave GRIN3A LBD mod 13*, EBI2 block 4, MPTP inh 3 and SENP1 inh -5.
For CCN1C(=O)/C(=C\c2ccncc2)SC1=Nc1ccc(C)c(C)c1 the results were GRIN3A LBD mod 13*, EBI2 block 29, MPTP inh 1 and SENP1 inh 2.
For CCC(=O)c1ccc(OCC(=O)OCC(=O)c2cc(C)n(C)c2C)cc1 the results were GRIN3A LBD mod 13*, EBI2 block -2, MPTP inh 0 and SENP1 inh -2.
`O=C(CO/N=C/c1cccc([N+](=O)[O-])c1)Nc1ccc2ccccc2c1` gave GRIN3A LBD mod 13*, EBI2 block -8, MPTP inh 0 and SENP1 inh 0.
CCC(=O)Nc1nnc(SCC(=O)Nc2ccc3c(c2)OCCO3)s1 was read as GRIN3A LBD mod 1, EBI2 block -8, MPTP inh 0 and SENP1 inh 3.
Screening Cc1ccc(C)c(N2CCN(C(=O)CCc3nc(-c4ccc(Br)cc4)no3)CC2)c1 returned GRIN3A LBD mod 17*, EBI2 block -8, MPTP inh -1 and SENP1 inh 1.
For CC(C)c1ccccc1NC(=O)Cn1c(/C=C/c2ccccc2)nc2ccccc21 the results were GRIN3A LBD mod -6.
Screening Cc1cc(C)c2nc(NC(=O)c3cccc(S(=O)(=O)N4CCc5ccccc54)c3)sc2c1 returned GRIN3A LBD mod 10*, EBI2 block 15, MPTP inh 2 and SENP1 inh -10.
`CC(=O)Nc1ccc(NC(=O)c2ccc(NS(=O)(=O)c3cc(C(C)(C)C)cc(C)c3C)cc2)cc1` gave GRIN3A LBD mod 26*, EBI2 block 5, MPTP inh -5 and SENP1 inh -4.
Screening COc1ccc(C(=O)Nc2nc(-c3cccs3)cs2)cc1 returned GRIN3A LBD mod 16*, EBI2 block 36, MPTP inh 0 and SENP1 inh -1.
For O=C(Cc1ccc([N+](=O)[O-])cc1)Nc1cccnc1 the results were GRIN3A LBD mod 0, EBI2 block -2, MPTP inh 0 and SENP1 inh 6.
CC(=O)N/C(=C\c1cccc([N+](=O)[O-])c1)C(=O)NC1CCCCC1 was read as GRIN3A LBD mod 11*, EBI2 block -6, MPTP inh 0 and SENP1 inh 2.
For COc1ccc(-c2sc(Nc3ccccc3)n[n+]2-c2ccc(F)cc2)c(C)c1C the results were GRIN3A LBD mod -11, EBI2 block 5, MPTP inh 38 and SENP1 inh -7.
Screening CCC(C)C(Nc1ccc(C(=O)OC)cc1[N+](=O)[O-])C(=O)OC (stereo not drawn) returned GRIN3A LBD mod 12*, EBI2 block 12, MPTP inh 2 and SENP1 inh 3.
CN1CCN(c2ccc(Cl)cc2NC(=O)CCN2C(=O)c3ccccc3C2=O)CC1 was read as GRIN3A LBD mod 0, EBI2 block 0, MPTP inh -1 and SENP1 inh -14.
For Cc1cccc(NC(=S)N/N=C/c2c[nH]c3ccccc23)c1 the results were GRIN3A LBD mod 33*, EBI2 block -12, MPTP inh 4 and SENP1 inh -1.
CCOc1ccc(NC(=O)c2ccc(NC(=O)c3ccc(NC(N)=O)cc3)cc2)cc1 was read as GRIN3A LBD mod 27*, EBI2 block -1, MPTP inh 0 and SENP1 inh -1.
`COc1ccc2cc(C(=O)N/N=C/c3cc(OC)c(OC)c(OC)c3)[nH]c2c1` gave GRIN3A LBD mod 19*, EBI2 block 8, MPTP inh 1 and SENP1 inh 1.
Screening COc1ccc(-c2n[nH]c(C)c2-c2cnn(-c3ccccc3)c2)c(O)c1C returned GRIN3A LBD mod 24*, EBI2 block -4, MPTP inh 14 and SENP1 inh -4.
Screening CCOC(=O)C1CCCN(C2=NC(=O)/C(=C/c3ccc(OC)cc3OC)S2)C1 (stereo not drawn) returned GRIN3A LBD mod -1, EBI2 block 10, MPTP inh 3 and SENP1 inh -33.
`CC(C)COP(=O)(OCC(C)C)C(Nc1ccccc1)c1ccc2c(c1)OCO2` (stereo not drawn) gave GRIN3A LBD mod 5, EBI2 block 15, MPTP inh -1 and SENP1 inh 2.
For COCCn1c(-c2ccc(OC)cc2)cnc1N the results were GRIN3A LBD mod -2, EBI2 block -6, MPTP inh 0 and SENP1 inh -2.
